Compound activity from PubChem.
The list is not random: actives were taken first. Their share in the collection is about 2.3%.
SR-BI HDL uptake: inhibitors of mouse SR-BI mediated HDL lipid uptake | Q61009 | ldlA[mSR-BI] CHO cells, DiI-HDL uptake fluorescence, 3 h | inhibition, % at 12.5 µM | 320,000 tested, 0.96% active | AID 488896;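 active = mean replicate inhibition of at least 70% and a set share of replicates each scoring 70 or more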
ATG4B inhibitor: blocks human ATG4B protease cleavage of LC3 substrate. Q9Y4P1. ATG4B cleavage of LC3-PLA2, NBD-HPC fluorescence, 1 h. inhibition, % at 8.33 µM. 340,000 tested, 0.51% active; in the data active = inhibition above about 40%
SR-BI uptake up: enhances SR-BI lipid uptake from DiI-HDL | 320,000 tested, 0.096% active | CHO ldlA[mSR-BI] cells, DiI-HDL uptake fluorescence, 3 h; 100 = double the neutral-control signal | activation, % at 12.5 µM;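 active = mean replicate activation of at least 60% and every replicate at or above 60%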
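Material – SR-BI-overexpressing, LDLR-lacking CHO cells · Medium – BSA-supplemented, HEPES-buffered Ham's F12, pH 7.4 · Doses – single concentration · Times – compound with DiI-HDL co-incubation, 3 h at 37 °C · Measured by – bottom-read fluorescence, 550/595 nm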
CAL PDZ FP-1: blocks peptide binding to human CAL PDZ domain; purified CAL PDZ, TMR-peptide fluorescence polarization, 1 h; inhibition, % at 20 µM; 330,000 tested, 0.02% active;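 active = highest replicate inhibition of at least 40%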
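Material – purified CerCALP PDZ construct · Detection – FP readout, S and P plane fluorescence · Measure – percent inhibition from loss of millipolarization · Controls – unlabelled peptide for full inhibition, DMSO wells as neutral · Probe or stimulus – TMR-labelled reporter peptide T*-PRC34 bound in PDZ groove · Times – 1 h at RT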
CAL PDZ FP-2: inhibitors of human CAL PDZ peptide binding. Q9HD26. purified CAL PDZ, TMR-peptide fluorescence polarization, 1 h. inhibition, % at 24.9 µM. 300,000 tested, 0.92% active. AID 602252;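 active = mean inhibition of at least 30% with at least half of replicates also reaching 30%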
ATG4B confirm: confirmation of human ATG4B inhibitors. ATG4B protease fluorescent substrate cleavage assay. 320 tested, 92% active. inhibition, % at 8.33 µM. shares compounds with ATG4B inhibitor; in the data active = inhibition above about 39%
PLA2 ctr: inhibits human PLA2, flagging false ATG4B inhibitors | shares compounds with ATG4B inhibitor | purified PLA2, NBD-C6-HPC fluorescence, 45 min | inhibition, % at 8.33 µM | 1,600 tested, 66% active; in the data active = inhibition above about 50%
Target sequence (P04054 whole entry, looked up): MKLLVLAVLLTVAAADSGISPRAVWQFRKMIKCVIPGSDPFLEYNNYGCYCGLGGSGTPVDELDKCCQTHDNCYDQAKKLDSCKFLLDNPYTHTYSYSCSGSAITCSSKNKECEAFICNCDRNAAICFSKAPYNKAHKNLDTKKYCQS
Numbers stand for hits; - = inactive; . = not tested or not shown.

SMILES	SR-BI HDL uptake	ATG4B inhibitor	SR-BI uptake up	CAL PDZ FP-1	CAL PDZ FP-2	ATG4B confirm	PLA2 ctr
COc1ccc(-c2ccc(C#N)c(SCC(=O)Nc3sc4c(c3C#N)CCC4)n2)cc1OC	-	72.5	-	-	-	83.8	-
COc1cc(CCc2ccccc2)c(C(=O)O)c(O)c1C/C=C(/C)CCC=C(C)C	-	85.3	-	-	-	.	90.3
Cc1cc(/C=N/NC(=O)C(O)(c2ccccc2)c2ccccc2)c(C)n1-c1cccc(C(=O)O)c1	-	52	-	-	-	.	57
CC(=O)N1CCc2cc(S(=O)(=O)C(C)CC(=O)Nc3ccc(OC(F)(F)F)cc3)ccc21 (configuration not stated)	-	-	-	-	-	.	.
O=C(COC(=O)c1ccc(O)cc1O)N=c1sccn1Cc1ccccc1Cl	-	42.9	-	-	-	.	56.6
CCCOC1CCCN(C(=O)c2cc(COc3ccc(-n4cncn4)cc3)on2)C1 (configuration not stated)	-	-	-	-	-	.	.
COc1ccc(CNc2ncnc3c2[nH]c2ccccc23)cc1	.	47	.	.	.	.	71
N#Cc1ccc(OCC(=O)N2CCCC2=O)cc1	-	-	-	-	-	.	.
S=C(NCCc1ccc(Cl)cc1)NCc1ccccc1	-	64.0	-	-	-	.	72.6
N#Cc1ccc(CN2CCN(C(=O)CC(NC(=O)c3ccccc3)c3ccccc3)CC2)cc1 (configuration not stated)	-	-	-	-	-	.	.
Cc1ccc(N=Nc2c(N)nn(-c3ccccc3)c2N)cc1	-	57.3	-	-	-	.	70.8
COc1ccc(Br)cc1CNC(=O)C1CCCN(c2nc3ccccc3o2)C1 (configuration not stated)	-	63.6	-	-	-	.	67.7
CC(=C\c1ccccc1)/C=C1/SC(=S)N(CCCC(=O)O)C1=O	-	51.9	-	-	-	78.0	-
Cc1ccc(-c2cc(-c3ccccc3[N+](=O)[O-])[nH]n2)c(O)c1	-	60.6	-	-	.	.	75.0
O=C(Nc1nncs1)C1CC(=O)N(C2CCCC2)C1 (configuration not stated)	-	-	-	-	-	.	.
CC(/C=C1\SC(=S)N(CCCC(=O)Nc2ccc(C(=O)O)cc2)C1=O)=C\c1ccccc1	-	64.5	-	-	-	41.0	-
Cc1cccc(NC(=S)Nc2cccc(C)n2)n1	-	-	-	-	-	.	.
O=C(O)c1cc2c(cc1NC(=O)c1ccccc1OC(F)F)OCCCO2	.	44.0	.	-	-	58.2	-
CC(=O)Nc1cc(C(=O)N2CCc3ccccc3C2)ccc1Sc1ccc(C)cc1	-	46.1	-	-	-	.	52.7
O=C(NC[C@H]1CCCO1)c1cccc2c1C(=O)c1ccc(-c3ccc(F)cc3OCc3ccccc3)cc1S2(=O)=O	-	-	-	-	-	.	.
CCOC(=O)CSc1nc2ccccc2c(=O)n1CC(C)C	-	57	-	-	-	.	56
Cc1ccc(N2C(=O)CN(Cc3cccs3)C2=S)cc1C	-	58	-	-	-	.	78
O=C(COc1ccc([N+](=O)[O-])cc1)N(C1CCCCC1)C1CCS(=O)(=O)C1 (configuration not stated)	-	-	-	-	-	.	.
COc1ccc(/C=N/NC(=O)c2ccc(N(C)S(=O)(=O)c3ccccc3)cc2)c(OC)c1	-	-	-	-	-	.	.
CCOC(=O)C1(C)C(C(=O)OC)=C(c2ccc(OC)cc2)c2ccccc2N1C(=O)OC (configuration not stated)	-	-	-	-	-	.	.
Clc1ccc(CSc2nnc(-c3ccccn3)n2Cc2ccco2)c(Cl)c1	-	40.9	-	-	-	.	54.9
CCCCNC(=S)N(CCCN(C)C)Cc1cc2cc3c(cc2[nH]c1=O)OCO3	-	-	-	-	-	.	.
CCOC(=O)C1CCN(C(=O)c2cc3cc4ccc(OC)cc4nc3o2)CC1	-	-	-	-	-	.	.
